Measured values from different studies.
Protocols differ between the studies behind these lines.
Target: MAP/microtubule affinity-regulating kinase 3 (MARK3, Homo sapiens, UniProt P27448)

Compound	read-out	technique	tested at	remaining binding [%]
COc1cnc(Nc2cccc(S(N)(=O)=O)c2)nc1N1CCN(c2ccccc2)CC1	binding	competition with immobilised ligand	1 µM	100
C[C@H](c1ccc(F)cc1)N(Cc1cccc(C(=O)O)c1)C(=O)c1cnc2ccccc2c1	cell-free assay	competition with immobilised ligand	1 µM	100
C[C@H]1CCN(c2nccc(-c3cnn4ncccc34)n2)C1	binding		1 µM	92
C[C@@H]1CN(c2ccc3ncc(-c4ccc5[nH]nc(C6CC6)c5c4)n3n2)C[C@H](C)O1	binding	competition with immobilised ligand	50 nM	100
CC1CCCN1c1nccc(-c2cnn3ncccc23)n1 (stereo not shown)	binding		1 µM	100
CC(C)(C)c1ccc(-c2nc(CBr)nn2-c2cccc(O)c2)cc1	cell-free assay	competition with immobilised ligand	10 µM	85
Cc1noc([C@H]2C[C@@H](c3ccc(C(F)(F)F)cc3)CN(C(=O)N3CCS(=O)(=O)C3)C2)n1	cell-free assay	competition with immobilised ligand	1 µM	100
N[C@@H]1CCN(c2nccc(-c3cnn4ncccc34)n2)C1	binding		1 µM	100
C[C@H](c1cccc(C#N)c1)n1cc(Cl)cc(C(N)=O)c1=N	cell-free assay	competition with immobilised ligand	1 µM	100
c1cncc(-c2cccc(Nc3nccc(NC4CCCCC4)n3)c2)c1	binding	competition with immobilised ligand	10 µM	99
O=C(Nc1c[nH]nc1C(=O)NC1CCNCC1)c1cc(F)cc(F)c1	binding	competition with immobilised ligand	1 µM	100
O=C(Nc1ccc(Oc2ccc(F)cc2)cc1)N1CCc2ncccc2[C@H]1c1ccc(F)cc1	cell-free assay	competition with immobilised ligand	1 µM	100
O=C(c1ccc(Nc2ncc(Cl)c(-c3ccc(Cl)s3)n2)cc1)N1CCC(N2CCCC2)CC1	binding	competition with immobilised ligand	1 µM	100
CN(c1nccc(-c2cnn3ncccc23)n1)C1CC1	binding		1 µM	100
Cc1c(C(=O)O)cc(-c2ccc(C3CCNCC3)cc2)c2ccc(-c3ccc(C(F)(F)F)cc3)cc12	binding	competition with immobilised ligand	1 µM	100
O=C(NCCCN1CCOCC1)c1ccc(Nc2ncc(Cl)c(-c3ccc(Cl)s3)n2)cc1	binding	competition with immobilised ligand	1 µM	100
